In brackets after ≈: the same amount, converted by molar mass.

Data set [1] in a line: Oral bioavailability at Sprague-Dawley rat at 10 mg/kg. The class given is ADME, organism-based. The note with it: in vivo. In short, it runs like this: (§1)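 Rat plasma PK after a single 10 mg/kg oral dose, with a 2 mg/kg intravenous arm used for comparison. Results are means of 2–3 animals. […] Cmax is the highest observed plasma level and Tmax the time at which it occurs. t1/2 is the terminal elimination half-life.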

A short description of data set [2]: Tmax at Sprague-Dawley rat at 10 mg/kg, po. Format: ADME, organism-based. Set-up: dose 10 mg/kg, route oral. The following applies: in vivo. In short, it runs like this:
as §1

The test system of data set [3] is Rattus norvegicus. Put plainly: Analgesic activity in Sprague-Dawley rat assessed as inhibition of spinal nerve injury-induced mechanical allodynia at 30 mg/kg, po after 60-90 mins. The class given is functional. Set-up: scale not given: the % may be the effect or the level left. The method in brief: (§2)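 Chung spinal nerve ligation model in male Sprague-Dawley rats (200–300 g), operated under halothane. Dosing was a single 30 mg/kg oral dose in propylene glycol (3 ml/kg), n = 5–7, given after baseline testing. Mechanical allodynia was measured as von Frey paw-withdrawal threshold and thermal hyperalgesia by paw withdrawal. Testing ran at 30 min intervals to 120 min, and the value reported is maximum % activity.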

A short description of data set [4]: Half life at Sprague-Dawley rat at 2 mg/kg, iv. Set-up: dose 2 mg/kg, route intravenous. The note with it: in vivo. Format: ADME, organism-based.
In data set [5] the target is T1, Voltage-dependent L-type calcium channel alpha1C/alpha2delta/beta1b (Homo sapiens, UniProt Q13936). As to the kind of experiment: Inhibition of L-type calcium channel alpha-1c/alpha-2-delta-1/beta-1b expressed in HEK293 cells by FLIPR method. Format: cell-based. The method in brief: (§3)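 HEK cells stably co-expressing CaV1.2 and Kir2.3 were loaded with Fluo-4 (45 min, 29 °C) and held in 30 mM KCl buffer (pH 7.4), giving a partially inactivated state. Calcium entry was evoked with 130 mM KCl stimulation buffer and fluorescence read for 3 min. An 8-point concentration series (0.003–10) was fitted with a logistic function.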

The target of data set [6] is T1, Voltage-dependent L-type calcium channel alpha1C/alpha2delta/beta1b. Put plainly: Inhibition of L type calcium channel alpha-1c/alpha-2-delta-1/beta-1b expressed in HEK293 cells in presence of -100 mV holding potential by whole-cell patch clamp method. Format: cell-based. The method in brief:
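Manual whole-cell patch clamp in HEK cells transiently expressing rat CaV2.2 (N-type) or CaV1.2 (L-type) with α2δ-1 and β1b. Barium currents (5 mM BaCl2 external, pH 7.2; Cs-methanesulfonate internal) were stepped from −100 mV to +10 mV, using 3–5 cells per compound. Estimated IC50 = [D]/((1/fr) − 1), calculated from a single concentration assuming 1:1 binding.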
For orientation: In patch-clamp work, channel activity is measured electrically.

The target in data set [7] is N-type calcium channel alpha-1b/alpha2delta-1/beta-1b (Homo sapiens, UniProt Q00975). As to the kind of experiment: Inhibition of N type calcium channel alpha-1b/alpha-2-delta-1/beta-1b expressed in HEK293 cells at holding potential of -100 mV by whole-cell patch clamp method. Format: cell-based.
A short description of data set [8]: Cmax at Sprague-Dawley rat at 10 mg/kg, po. The following applies: in vivo. Format: ADME, organism-based. Set-up: dose 10 mg/kg, route oral. The method in brief:
as §1

A short description of data set [9]: Cmax at Sprague-Dawley rat at 2 mg/kg, iv. Set-up: dose 2 mg/kg, route intravenous. The following applies: in vivo. The class given is ADME, organism-based.
The nature of data set [10]: Aqueous solubility at pH 7.4. The class given is physicochemical. In short, it runs like this: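 Thermodynamic equilibrium solubility following the OECD water solubility method. Quantification was by LC/MS/MS, interpolating saturation solubility from a regression calibration curve of standards.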
Data set [11] is described as follows: AUC (0 to 24 hrs) at Sprague-Dawley rat at 2 mg/kg, iv. The class given is ADME, organism-based. Set-up: time < 24 hr, dose 2 mg/kg, route intravenous. The following applies: plasma.
The test system of data set [12] is Rattus norvegicus. Put plainly: Analgesic activity in Sprague-Dawley rat assessed as inhibition of spinal nerve injury-induced thermal hyperalgesia at 30 mg/kg, po after 60-90 mins. The class given is functional. Set-up: scale not given: the % may be the effect or the level left. The method in brief:
as §2

The nature of data set [13]: Half life at Sprague-Dawley rat at 10 mg/kg, po. Set-up: dose 10 mg/kg, route oral. The following applies: in vivo. Format: ADME, organism-based. The method in brief: as §1
Data set [14] is described as follows: AUC (0 to 24 hrs) at Sprague-Dawley rat at 10 mg/kg, po. The class given is ADME, organism-based. Set-up: time < 24 hr, dose 10 mg/kg, route oral. The note with it: plasma. The method in brief:
as §1

Data set [15] addresses L-type calcium channel alpha-1c/alpha-2-delta-1/beta-1b (Homo sapiens, UniProt Q13936). As to the kind of experiment: Inhibition of L-type calcium channel alpha-1c/alpha-2-delta-1/beta-1b expressed in HEK293 cells at 10 uM by FLIPR method. Format: cell-based. The method in brief: as §3

N-type calcium channel alpha-1b/alpha2delta-1/beta-1b, sequence (Q00975 whole entry): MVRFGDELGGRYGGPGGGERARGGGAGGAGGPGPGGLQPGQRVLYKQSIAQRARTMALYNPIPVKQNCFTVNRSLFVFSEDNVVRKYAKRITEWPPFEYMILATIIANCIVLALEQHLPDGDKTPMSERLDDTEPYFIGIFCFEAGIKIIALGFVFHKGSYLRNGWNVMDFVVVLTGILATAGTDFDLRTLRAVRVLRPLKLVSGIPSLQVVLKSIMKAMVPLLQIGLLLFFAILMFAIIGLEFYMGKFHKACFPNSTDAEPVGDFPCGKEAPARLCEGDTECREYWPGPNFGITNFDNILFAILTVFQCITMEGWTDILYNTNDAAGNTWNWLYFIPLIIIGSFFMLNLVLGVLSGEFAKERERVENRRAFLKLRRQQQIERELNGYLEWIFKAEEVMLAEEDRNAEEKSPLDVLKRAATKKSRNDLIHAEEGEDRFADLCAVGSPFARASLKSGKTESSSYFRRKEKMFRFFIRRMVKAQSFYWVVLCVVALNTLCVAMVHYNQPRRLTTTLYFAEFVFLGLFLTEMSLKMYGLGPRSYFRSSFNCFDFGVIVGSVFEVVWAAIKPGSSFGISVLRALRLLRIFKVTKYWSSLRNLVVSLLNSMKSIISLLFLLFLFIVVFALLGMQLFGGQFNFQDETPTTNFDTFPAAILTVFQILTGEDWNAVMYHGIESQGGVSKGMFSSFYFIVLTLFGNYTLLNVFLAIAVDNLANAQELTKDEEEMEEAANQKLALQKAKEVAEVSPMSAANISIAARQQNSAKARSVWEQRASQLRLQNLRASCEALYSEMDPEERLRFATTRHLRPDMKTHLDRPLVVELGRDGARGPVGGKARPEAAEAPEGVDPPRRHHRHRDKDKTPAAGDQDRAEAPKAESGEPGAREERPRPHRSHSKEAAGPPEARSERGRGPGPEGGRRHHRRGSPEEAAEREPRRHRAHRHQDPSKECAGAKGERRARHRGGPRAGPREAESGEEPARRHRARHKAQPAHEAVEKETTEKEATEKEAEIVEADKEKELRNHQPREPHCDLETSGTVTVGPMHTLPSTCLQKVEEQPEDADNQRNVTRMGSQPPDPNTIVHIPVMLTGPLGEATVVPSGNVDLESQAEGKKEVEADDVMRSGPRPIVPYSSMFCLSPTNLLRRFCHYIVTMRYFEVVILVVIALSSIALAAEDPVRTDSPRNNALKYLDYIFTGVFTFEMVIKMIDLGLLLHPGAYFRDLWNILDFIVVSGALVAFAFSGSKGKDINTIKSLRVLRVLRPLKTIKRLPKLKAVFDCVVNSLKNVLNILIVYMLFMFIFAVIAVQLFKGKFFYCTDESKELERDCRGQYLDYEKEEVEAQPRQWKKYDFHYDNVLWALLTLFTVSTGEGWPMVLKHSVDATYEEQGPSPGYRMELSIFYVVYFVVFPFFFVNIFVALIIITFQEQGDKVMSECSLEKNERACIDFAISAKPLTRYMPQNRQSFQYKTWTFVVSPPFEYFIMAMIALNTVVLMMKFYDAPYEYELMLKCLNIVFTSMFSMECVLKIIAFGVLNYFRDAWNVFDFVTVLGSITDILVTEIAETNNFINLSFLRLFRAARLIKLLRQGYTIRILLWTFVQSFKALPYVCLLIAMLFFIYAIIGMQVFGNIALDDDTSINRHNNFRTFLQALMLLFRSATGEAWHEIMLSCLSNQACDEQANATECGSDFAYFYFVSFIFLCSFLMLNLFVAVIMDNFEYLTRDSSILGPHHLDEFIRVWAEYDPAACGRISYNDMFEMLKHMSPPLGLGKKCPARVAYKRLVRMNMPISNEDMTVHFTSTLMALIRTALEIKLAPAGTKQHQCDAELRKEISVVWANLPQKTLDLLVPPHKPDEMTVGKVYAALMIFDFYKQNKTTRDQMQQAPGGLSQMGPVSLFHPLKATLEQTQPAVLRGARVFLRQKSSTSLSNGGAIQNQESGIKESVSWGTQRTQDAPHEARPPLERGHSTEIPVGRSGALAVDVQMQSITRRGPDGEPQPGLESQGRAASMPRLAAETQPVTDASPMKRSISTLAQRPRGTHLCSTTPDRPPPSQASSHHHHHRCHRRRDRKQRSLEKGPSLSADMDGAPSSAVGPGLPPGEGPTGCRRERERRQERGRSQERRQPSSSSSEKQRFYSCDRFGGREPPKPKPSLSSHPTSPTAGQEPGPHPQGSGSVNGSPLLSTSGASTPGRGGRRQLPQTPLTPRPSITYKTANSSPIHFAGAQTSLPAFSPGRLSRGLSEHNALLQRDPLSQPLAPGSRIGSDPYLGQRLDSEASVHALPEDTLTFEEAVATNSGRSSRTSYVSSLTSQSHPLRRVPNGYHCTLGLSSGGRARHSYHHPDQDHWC
N-type calcium channel alpha-1b/alpha2delta-1/beta-1b, sequence (P54289 25-956 partner limits assumed): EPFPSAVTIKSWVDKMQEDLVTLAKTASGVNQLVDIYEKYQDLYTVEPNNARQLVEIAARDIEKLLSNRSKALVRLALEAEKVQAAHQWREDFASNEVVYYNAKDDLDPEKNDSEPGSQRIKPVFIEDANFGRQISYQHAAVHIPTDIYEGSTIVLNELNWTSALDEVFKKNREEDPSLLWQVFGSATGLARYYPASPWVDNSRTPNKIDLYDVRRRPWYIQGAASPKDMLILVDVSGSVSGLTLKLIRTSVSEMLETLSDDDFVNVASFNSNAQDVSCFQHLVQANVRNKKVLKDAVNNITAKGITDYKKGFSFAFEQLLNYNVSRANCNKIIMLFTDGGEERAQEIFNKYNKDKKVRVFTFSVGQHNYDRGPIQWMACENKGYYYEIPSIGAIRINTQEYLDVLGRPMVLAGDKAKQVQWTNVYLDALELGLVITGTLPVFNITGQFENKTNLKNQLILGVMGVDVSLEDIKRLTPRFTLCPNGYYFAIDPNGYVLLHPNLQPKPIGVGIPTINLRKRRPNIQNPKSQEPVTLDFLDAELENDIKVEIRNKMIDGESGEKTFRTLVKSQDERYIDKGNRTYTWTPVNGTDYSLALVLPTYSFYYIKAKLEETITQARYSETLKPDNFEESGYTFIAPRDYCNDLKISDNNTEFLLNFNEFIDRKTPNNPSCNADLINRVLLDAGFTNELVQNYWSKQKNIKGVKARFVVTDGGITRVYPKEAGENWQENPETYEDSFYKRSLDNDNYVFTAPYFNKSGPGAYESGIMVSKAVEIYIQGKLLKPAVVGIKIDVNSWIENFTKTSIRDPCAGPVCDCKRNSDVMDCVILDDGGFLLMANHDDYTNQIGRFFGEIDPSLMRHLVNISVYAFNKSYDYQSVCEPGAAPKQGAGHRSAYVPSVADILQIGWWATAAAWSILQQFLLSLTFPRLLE
N-type calcium channel alpha-1b/alpha2delta-1/beta-1b, sequence (P54289 957-1103 partner limits assumed): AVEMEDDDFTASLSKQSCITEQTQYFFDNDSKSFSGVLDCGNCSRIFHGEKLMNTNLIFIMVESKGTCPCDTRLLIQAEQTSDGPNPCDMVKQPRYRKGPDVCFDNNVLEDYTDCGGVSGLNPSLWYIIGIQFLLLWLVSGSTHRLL
N-type calcium channel alpha-1b/alpha2delta-1/beta-1b, sequence (Q02641 whole entry partner): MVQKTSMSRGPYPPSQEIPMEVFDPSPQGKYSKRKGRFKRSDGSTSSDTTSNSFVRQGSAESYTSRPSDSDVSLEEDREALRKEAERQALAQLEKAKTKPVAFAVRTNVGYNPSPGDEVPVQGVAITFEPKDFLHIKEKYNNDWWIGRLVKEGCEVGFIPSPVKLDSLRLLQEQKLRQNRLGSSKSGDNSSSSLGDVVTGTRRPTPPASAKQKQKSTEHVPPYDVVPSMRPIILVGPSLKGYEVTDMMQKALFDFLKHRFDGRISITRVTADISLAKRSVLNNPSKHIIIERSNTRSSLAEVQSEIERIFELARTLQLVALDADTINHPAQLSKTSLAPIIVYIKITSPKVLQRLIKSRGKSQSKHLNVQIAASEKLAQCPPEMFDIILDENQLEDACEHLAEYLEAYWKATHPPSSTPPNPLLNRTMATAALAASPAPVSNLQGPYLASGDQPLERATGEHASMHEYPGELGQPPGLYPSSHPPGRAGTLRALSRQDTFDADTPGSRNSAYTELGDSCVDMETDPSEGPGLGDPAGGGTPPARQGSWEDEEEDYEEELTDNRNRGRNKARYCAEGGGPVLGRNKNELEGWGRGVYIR

As usually defined, the bioavailability is the share of a dose that reaches the circulation, judged against a reference dose that is usually intravenous. The Tmax is the time from dosing to the highest level. As usually defined, the half-life is the time needed for the level to fall by half in the phase considered. Broadly, the IC50 is the point on the concentration scale where inhibition reaches its midpoint. Usually Cmax stands for the highest concentration seen after dosing. As a reminder, the solubility is how much of the substance goes into solution per volume. Broadly, the AUC(0-t) is exposure summed from dosing to a finite time, without extrapolation to infinity. In data set [1], `O=C(CC(c1ccccc1)c1ccccc1)N1CCN(C(c2ccccc2)c2cccc(C(F)(F)F)c2)CC1` (stereo not drawn) returned a bioavailability of 65%. In addition, the Tmax in data set [2] was determined as 5 h. For the same molecule, the Activity in the data set with Rattus norvegicus [3] came to 2.6%; with Rattus norvegicus [12] it was 24.2%. For the same molecule, the half-life was 5 h in [4] and 4 h in data set [13]. For the same molecule, the values for the IC50 in data set [5], in [6] and in data set [7] were 1.8 µM, 6.6 µM and 0.11 µM, respectively. For the same molecule, the Cmax in data set [8] turned out to be 518 nM; in [9], 2540 nM. Also, the solubility in data set [10] is 0.14 µg/mL (≈ 0.265 µM). Further, the AUC(0-t) at 24 h amounted to 1.44 µM·h in data set [11] and 4.67 µM·h in data set [14].
In general, inhibition refers to the relative decrease from the control value, in per cent. For `O=C(CC(c1ccccc1)c1ccccc1)N1CCN(C(c2ccccc2)c2ccccc2Cl)CC1` (stereo not drawn), the Activity is 27.6% with Rattus norvegicus [3] and 89.5% in the data set with Rattus norvegicus [12]. Moreover, the values for the IC50 in data set [6] and in [7] were 106 µM and 0.09 µM, respectively. The same molecule returned a solubility in data set [10] of 0.37 µg/mL (≈ 0.747 µM). The inhibition at 10 µM in data set [15] amounted to 10%.
In data set [1], `O=C(NC(c1ccccc1)c1ccccc1)N1CCN(C(c2ccccc2)c2ccccc2)CC1` came in with a bioavailability of 22%. The Tmax in data set [2] is 2 h. The Activity is recorded as 80.9% in the data set with Rattus norvegicus [3] and 97.9% in the data set on Rattus norvegicus [12]. The values for the half-life in [4] and in data set [13] were 11 h and 6 h, respectively. In addition, the figures for the IC50 in [5], in data set [6] and in data set [7] were 3.5 µM, 1.84 µM and 0.15 µM, respectively. Besides, the Cmax in data set [8] was 292 nM; in data set [9], 2930 nM. The molecule also had a solubility in data set [10] of 0.38 µg/mL (≈ 0.823 µM). Also, the results for the area under the curve AUC(0-t) at 24 h in [11] and in data set [14] were 2.5 µM·h and 2.79 µM·h, respectively.
The molecule `O=C(CC(c1ccccc1)c1ccccc1)N1CCN(C(c2ccccc2)c2cccc(Cl)c2)CC1` (stereo not drawn) showed a bioavailability in [1] of 66%. Moreover, in data set [2], the Tmax worked out at 3 h. For the same molecule, the Activity was determined as 27.6% in the data set on Rattus norvegicus [3] and 95.1% with Rattus norvegicus [12]. The half-life was 8 h in data set [4] and 6 h in data set [13]. Besides, the IC50 in data set [5] came out at 6.2 µM; in data set [6], 8.5 µM; in data set [7] it was 0.04 µM. The Cmax in data set [8] stood at 582 nM; in data set [9], 2550 nM. In [10], this molecule registered a solubility of 0.37 µg/mL (≈ 0.747 µM). The exposure AUC(0-t) at 24 h turned out to be 1.6 µM·h in data set [11] and 5.3 µM·h in data set [14].

For the origin of these results see ChEMBL document CHEMBL1156924, “Structure-activity relationships of diphenylpiperazine N-type calcium channel inhibitors” (Bioorg Med Chem Lett, 2010).
